Assay results from ChEMBL document CHEMBL5705905, “Pharmacological targeting of kinases MST1 and MST2 augments tissue repair and regeneration” (Sci Transl Med, 2016).

Key:
[1] = target: Calcium/calmodulin-dependent protein kinase type II subunit gamma (Homo sapiens) (UniProt Q13555); assay: Inhibition of CAMK2G (unknown origin) assessed as remaining activity at 1 uM by Kinome scan method relative to control
Summary of the method: (§1)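 Active-site-dependent competition-binding profiling (KINOMEscan) at 1 μM against a 468-kinase panel; compound supplied from a 10 mM DMSO stock. Read-out is ctrl% = (test signal − positive control signal)/(negative control signal − positive control signal) × 100. DMSO is the negative control (100%) and a control compound the positive control (0%). Lower ctrl% means tighter binding.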

[2] = target: Mitogen-activated protein kinase kinase kinase kinase 1 (Homo sapiens) (UniProt Q92918); assay: Inhibition of HPK1 (unknown origin) assessed as remaining activity at 1 uM by Kinome scan method relative to control
[3] = target: Ribosomal protein S6 kinase alpha-5 (Homo sapiens) (UniProt O75582); assay: Inhibition of C-terminal kinase domain RPS6KA5 (unknown origin) assessed as remaining activity at 1 uM by Kinome scan method relative to control
Summary of the method: (§2)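 Active-site-dependent competition-binding (KINOMEscan) panel of 468 kinases, test compound at 1 μM (from a 10 mM DMSO stock). Read-out is ctrl% = (test signal − positive control signal)/(negative control signal − positive control signal) × 100. DMSO is the negative control (100%) and a control compound is the positive control (0%). Lower ctrl% means tighter binding.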

[4] = target: Mitogen-activated protein kinase 4 (Homo sapiens) (UniProt P31152); assay: Inhibition of ERK4 (unknown origin) assessed as remaining activity at 1 uM by Kinome scan method relative to control
[5] = system: Phosphatidylinositol 4,5-bisphosphate 3-kinase catalytic subunit alpha isoform (Homo sapiens), P42336 [C420R]; assay: Inhibition of PIK3CA C420R mutant (unknown origin) assessed as remaining activity at 1 uM by Kinome scan method relative to control
[6] = target: Discoidin domain-containing receptor 2 (Homo sapiens) (UniProt Q16832); assay: Inhibition of DDR2 (unknown origin) assessed as remaining activity at 1 uM by Kinome scan method relative to control
[7] = target: Serine/threonine-protein kinase VRK2 (Homo sapiens) (UniProt Q86Y07); assay: Inhibition of VRK2 (unknown origin) assessed as remaining activity at 1 uM by Kinome scan method relative to control
[8] = Half life in male Sprague-Dawley rat at 5 mg/kg, iv measured for 24 hrs by LC-MS/MS analysis; assay type: ADME, organism-based; settings: in vivo
Summary of the method: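 Sprague-Dawley rats, single intravenous or oral dose. Parameters (half-life, AUC, bioavailability) reported in a supplementary table.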

[9] = target: Serine/threonine-protein kinase Nek11 (Homo sapiens) (UniProt Q8NG66); assay: Inhibition of NEK11 (unknown origin) assessed as remaining activity at 1 uM by Kinome scan method relative to control
[10] = Acute toxicity in mouse assessed as increase in BrdU-positive cells at 1 mg/kg,ip administrated once a daily for 3 weeks by H and E staining based immunohistochemical analysis relative to control; assay type: organism-based, Liver; settings: in vivo, 504 h
Summary of the method: (§3)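 Postnatal mice dosed from 10 days of age with vehicle or 1 mg/kg once per day for 21 days (3 weeks). Vehicle is 0.1% citric acid aqueous solution containing 20% Kolliphor HS 15. Liver sections stained with H&E and by IHC for CK19 and BrdU, with positive cells quantified (n = 3). Liver/body weight ratio recorded (n = 4). Values are means ± SD versus vehicle, Student's t test.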

[11] = target: Cyclin-dependent kinase 11A (Homo sapiens) (UniProt Q9UQ88); assay: Inhibition of CDC2L2 (unknown origin) assessed as remaining activity at 1 uM by Kinome scan method relative to control; summary of the method: as §1
[12] = target: Receptor-interacting serine/threonine-protein kinase 2 (Homo sapiens) (UniProt O43353); assay: Inhibition of RIPK2 (unknown origin) assessed as remaining activity at 1 uM by Kinome scan method relative to control
[13] = target: T1, Serine/threonine-protein kinase 4 (Homo sapiens, UniProt Q13043); assay: Binding affinity to MST1 (unknown origin) assessed as dissociation constant
T1 sequence (Q13043 whole entry): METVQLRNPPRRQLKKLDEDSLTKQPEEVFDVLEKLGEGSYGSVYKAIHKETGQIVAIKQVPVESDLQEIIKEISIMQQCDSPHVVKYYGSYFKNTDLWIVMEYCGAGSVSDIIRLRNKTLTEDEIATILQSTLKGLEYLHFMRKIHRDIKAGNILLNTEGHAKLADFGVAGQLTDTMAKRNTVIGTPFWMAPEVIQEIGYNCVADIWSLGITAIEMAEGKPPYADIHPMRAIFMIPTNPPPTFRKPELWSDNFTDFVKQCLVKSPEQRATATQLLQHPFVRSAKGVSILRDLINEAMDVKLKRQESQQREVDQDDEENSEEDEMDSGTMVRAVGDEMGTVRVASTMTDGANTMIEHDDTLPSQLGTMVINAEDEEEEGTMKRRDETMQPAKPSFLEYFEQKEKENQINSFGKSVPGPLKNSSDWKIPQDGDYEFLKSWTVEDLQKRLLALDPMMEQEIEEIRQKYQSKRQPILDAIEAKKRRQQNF

[14] = target: Testis-specific serine/threonine-protein kinase 3 (Homo sapiens) (UniProt Q96PN8); assay: Inhibition of TSSK3 (unknown origin) assessed as remaining activity at 1 uM by Kinome scan method relative to control
[15] = target: Serine/threonine-protein kinase 38 (Homo sapiens) (UniProt Q15208); assay: Inhibition of NDR1 (unknown origin) assessed as remaining activity at 1 uM by Kinome scan method relative to control
[16] = target: Atypical kinase COQ8B, mitochondrial (Homo sapiens) (UniProt Q96D53); assay: Inhibition of ADCK4 (unknown origin) assessed as remaining activity at 1 uM by Kinome scan method relative to control; summary of the method: as §2
[17] = target: Serine/threonine-protein kinase 3 (Homo sapiens) (UniProt Q13188); settings: dose 100.0 µM
[18] = target: Beta-adrenergic receptor kinase 1 (Homo sapiens) (UniProt P25098); assay: Inhibition of GRK2 (unknown origin) assessed as remaining activity at 1 uM by Kinome scan method relative to control
[19] = target: Transient receptor potential cation channel subfamily M member 6 (Homo sapiens) (UniProt Q9BX84); assay: Inhibition of TRPM6 (unknown origin) assessed as remaining activity at 1 uM by Kinome scan method relative to control
[20] = target: Interferon-induced, double-stranded RNA-activated protein kinase (Homo sapiens) (UniProt P19525); assay: Inhibition of PRKR (unknown origin) assessed as remaining activity at 1 uM by Kinome scan method relative to control
[21] = target: RAC-beta serine/threonine-protein kinase (Homo sapiens) (UniProt P31751); assay: Inhibition of AKT2 (unknown origin) assessed as remaining activity at 1 uM by Kinome scan method relative to control; summary of the method: as §2
[22] = Acute toxicity in mouse assessed as increase in CK19-positive cells at 1 mg/kg,ip administrated once a daily for 3 weeks by H and E staining based immunohistochemical analysis relative to control; assay type: organism-based, Liver; settings: in vivo, 504 h; summary of the method: as §3
[23] = target: Casein kinase II subunit alpha (Homo sapiens) (UniProt P68400); assay: Inhibition of CSNK2A1 (unknown origin) assessed as remaining activity at 1 uM by Kinome scan method relative to control; summary of the method: as §1

Serine/threonine-protein kinase 38 (Homo sapiens), sequence (Q15208 2-465 limits assumed): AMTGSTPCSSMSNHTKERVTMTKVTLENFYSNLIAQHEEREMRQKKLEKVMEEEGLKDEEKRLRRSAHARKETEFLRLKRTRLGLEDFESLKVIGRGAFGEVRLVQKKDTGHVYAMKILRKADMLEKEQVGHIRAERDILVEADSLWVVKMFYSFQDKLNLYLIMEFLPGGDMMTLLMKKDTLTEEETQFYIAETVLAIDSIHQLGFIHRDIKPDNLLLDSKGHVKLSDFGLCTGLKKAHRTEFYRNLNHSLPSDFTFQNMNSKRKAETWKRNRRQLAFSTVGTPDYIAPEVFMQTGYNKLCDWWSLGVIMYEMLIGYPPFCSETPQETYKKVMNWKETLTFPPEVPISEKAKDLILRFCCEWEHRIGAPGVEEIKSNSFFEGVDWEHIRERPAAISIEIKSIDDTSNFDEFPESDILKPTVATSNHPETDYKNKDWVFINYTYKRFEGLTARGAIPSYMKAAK
Phosphatidylinositol 4,5-bisphosphate 3-kinase catalytic subunit alpha isoform (Homo sapiens), P42336 [C420R], sequence (P42336 whole entry C420R, the tested form may be a part, canonical isoform): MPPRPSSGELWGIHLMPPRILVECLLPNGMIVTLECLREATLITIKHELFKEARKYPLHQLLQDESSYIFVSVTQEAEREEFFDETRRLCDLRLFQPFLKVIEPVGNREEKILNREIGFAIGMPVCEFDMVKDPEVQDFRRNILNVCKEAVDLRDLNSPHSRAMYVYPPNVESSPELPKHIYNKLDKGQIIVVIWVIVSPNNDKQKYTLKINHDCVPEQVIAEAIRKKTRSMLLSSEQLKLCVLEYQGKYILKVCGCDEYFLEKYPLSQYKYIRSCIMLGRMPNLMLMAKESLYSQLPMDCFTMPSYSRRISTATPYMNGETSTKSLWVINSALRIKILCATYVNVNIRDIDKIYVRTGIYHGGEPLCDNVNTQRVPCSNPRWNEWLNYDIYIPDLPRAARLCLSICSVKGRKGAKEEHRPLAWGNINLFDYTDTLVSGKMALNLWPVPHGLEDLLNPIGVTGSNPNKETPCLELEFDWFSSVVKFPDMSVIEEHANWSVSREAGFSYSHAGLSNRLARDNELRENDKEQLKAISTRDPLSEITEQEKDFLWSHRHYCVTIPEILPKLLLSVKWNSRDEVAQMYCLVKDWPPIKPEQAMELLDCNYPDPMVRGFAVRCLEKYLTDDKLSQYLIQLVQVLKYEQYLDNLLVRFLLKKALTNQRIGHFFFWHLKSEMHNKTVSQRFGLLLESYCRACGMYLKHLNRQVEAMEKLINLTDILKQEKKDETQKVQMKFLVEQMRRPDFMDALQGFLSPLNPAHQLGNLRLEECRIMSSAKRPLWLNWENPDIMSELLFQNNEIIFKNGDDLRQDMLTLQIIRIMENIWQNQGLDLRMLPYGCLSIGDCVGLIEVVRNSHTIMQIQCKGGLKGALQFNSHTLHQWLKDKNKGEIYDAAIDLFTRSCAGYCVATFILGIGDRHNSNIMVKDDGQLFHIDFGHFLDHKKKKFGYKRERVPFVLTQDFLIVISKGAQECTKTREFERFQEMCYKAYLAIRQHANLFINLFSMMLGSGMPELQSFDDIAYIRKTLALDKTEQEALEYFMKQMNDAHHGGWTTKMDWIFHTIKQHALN
Serine/threonine-protein kinase 3 (Homo sapiens), sequence (Q13188 whole entry): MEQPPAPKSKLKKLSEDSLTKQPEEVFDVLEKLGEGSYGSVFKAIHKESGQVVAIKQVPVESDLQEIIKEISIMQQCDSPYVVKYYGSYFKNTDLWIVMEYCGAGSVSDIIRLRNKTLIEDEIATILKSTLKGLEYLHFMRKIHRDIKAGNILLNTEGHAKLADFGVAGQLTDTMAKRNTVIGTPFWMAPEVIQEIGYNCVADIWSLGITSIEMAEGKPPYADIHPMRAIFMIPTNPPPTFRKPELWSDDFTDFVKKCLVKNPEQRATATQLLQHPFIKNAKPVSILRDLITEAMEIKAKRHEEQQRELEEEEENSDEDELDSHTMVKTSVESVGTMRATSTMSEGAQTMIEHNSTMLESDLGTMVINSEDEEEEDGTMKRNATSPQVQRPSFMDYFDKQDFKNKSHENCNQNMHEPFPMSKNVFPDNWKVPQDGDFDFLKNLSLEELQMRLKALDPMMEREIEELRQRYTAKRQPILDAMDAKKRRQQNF
Serine/threonine-protein kinase VRK2 (Homo sapiens), sequence (Q86Y07 whole entry): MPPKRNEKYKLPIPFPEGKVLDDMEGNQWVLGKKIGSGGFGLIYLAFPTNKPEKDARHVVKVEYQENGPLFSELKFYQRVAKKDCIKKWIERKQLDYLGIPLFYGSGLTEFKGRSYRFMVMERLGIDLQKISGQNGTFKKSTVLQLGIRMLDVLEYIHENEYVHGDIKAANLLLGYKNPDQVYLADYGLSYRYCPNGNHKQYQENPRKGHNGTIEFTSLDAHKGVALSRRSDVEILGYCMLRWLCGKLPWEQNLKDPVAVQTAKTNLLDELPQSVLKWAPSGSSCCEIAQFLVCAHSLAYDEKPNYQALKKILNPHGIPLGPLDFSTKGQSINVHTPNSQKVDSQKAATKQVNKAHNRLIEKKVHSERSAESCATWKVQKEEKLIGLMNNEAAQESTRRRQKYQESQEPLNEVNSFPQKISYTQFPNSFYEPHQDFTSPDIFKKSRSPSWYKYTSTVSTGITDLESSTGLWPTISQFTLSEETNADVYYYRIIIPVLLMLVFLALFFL
Interferon-induced, double-stranded RNA-activated protein kinase (Homo sapiens), sequence (P19525 whole entry): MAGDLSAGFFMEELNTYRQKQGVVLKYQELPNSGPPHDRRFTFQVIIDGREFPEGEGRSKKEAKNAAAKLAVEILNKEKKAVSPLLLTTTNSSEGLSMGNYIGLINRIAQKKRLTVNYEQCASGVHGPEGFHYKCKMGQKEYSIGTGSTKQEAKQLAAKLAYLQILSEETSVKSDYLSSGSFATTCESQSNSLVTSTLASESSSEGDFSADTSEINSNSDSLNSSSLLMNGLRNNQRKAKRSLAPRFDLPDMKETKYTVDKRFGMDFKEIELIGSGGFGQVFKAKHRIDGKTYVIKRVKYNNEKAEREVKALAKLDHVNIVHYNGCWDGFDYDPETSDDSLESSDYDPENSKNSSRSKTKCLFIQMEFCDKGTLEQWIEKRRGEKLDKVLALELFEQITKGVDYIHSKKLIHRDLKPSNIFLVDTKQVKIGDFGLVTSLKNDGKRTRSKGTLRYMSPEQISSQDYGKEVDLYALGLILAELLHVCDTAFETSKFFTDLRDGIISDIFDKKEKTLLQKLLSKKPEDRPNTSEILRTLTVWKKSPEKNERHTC
Atypical kinase COQ8B, mitochondrial (Homo sapiens), sequence (Q96D53 whole entry): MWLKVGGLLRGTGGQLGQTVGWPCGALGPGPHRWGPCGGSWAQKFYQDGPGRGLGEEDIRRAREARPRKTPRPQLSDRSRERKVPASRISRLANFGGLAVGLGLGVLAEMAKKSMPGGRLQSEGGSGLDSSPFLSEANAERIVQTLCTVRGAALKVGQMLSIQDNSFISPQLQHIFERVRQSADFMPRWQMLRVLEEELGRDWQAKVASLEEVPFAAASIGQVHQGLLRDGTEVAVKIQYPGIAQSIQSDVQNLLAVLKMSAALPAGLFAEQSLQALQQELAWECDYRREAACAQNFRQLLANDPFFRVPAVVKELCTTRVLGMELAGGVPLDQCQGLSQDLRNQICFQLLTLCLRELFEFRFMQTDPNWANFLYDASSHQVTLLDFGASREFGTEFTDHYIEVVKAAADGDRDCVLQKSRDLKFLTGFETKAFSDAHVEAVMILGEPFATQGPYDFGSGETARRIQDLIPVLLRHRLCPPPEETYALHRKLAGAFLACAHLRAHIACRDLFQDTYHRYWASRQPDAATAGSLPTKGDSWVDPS
Mitogen-activated protein kinase kinase kinase kinase 1 (Homo sapiens), sequence (Q92918 whole entry, looked up, the tested form may be a part): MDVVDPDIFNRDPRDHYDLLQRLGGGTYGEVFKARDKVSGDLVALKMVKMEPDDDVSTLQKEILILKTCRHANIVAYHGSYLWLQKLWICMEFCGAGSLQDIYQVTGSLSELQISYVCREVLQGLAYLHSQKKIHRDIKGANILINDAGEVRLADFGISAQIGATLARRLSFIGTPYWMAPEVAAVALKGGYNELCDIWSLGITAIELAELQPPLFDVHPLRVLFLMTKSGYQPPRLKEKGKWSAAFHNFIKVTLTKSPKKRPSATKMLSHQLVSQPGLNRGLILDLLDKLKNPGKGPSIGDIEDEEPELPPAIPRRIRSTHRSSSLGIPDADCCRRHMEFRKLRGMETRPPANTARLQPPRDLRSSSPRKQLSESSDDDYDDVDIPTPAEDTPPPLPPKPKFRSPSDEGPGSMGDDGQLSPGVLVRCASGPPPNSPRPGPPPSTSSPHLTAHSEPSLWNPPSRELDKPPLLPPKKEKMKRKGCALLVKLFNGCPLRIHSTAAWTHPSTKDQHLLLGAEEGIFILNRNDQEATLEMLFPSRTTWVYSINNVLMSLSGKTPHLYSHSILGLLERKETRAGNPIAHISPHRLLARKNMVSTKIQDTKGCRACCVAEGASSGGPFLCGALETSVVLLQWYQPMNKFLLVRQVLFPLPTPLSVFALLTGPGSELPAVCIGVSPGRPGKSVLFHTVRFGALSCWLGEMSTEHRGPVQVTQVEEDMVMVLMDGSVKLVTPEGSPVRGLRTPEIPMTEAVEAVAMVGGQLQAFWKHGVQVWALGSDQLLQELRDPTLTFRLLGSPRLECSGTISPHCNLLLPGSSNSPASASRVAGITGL
Mitogen-activated protein kinase 4 (Homo sapiens), sequence (P31152 whole entry, canonical isoform): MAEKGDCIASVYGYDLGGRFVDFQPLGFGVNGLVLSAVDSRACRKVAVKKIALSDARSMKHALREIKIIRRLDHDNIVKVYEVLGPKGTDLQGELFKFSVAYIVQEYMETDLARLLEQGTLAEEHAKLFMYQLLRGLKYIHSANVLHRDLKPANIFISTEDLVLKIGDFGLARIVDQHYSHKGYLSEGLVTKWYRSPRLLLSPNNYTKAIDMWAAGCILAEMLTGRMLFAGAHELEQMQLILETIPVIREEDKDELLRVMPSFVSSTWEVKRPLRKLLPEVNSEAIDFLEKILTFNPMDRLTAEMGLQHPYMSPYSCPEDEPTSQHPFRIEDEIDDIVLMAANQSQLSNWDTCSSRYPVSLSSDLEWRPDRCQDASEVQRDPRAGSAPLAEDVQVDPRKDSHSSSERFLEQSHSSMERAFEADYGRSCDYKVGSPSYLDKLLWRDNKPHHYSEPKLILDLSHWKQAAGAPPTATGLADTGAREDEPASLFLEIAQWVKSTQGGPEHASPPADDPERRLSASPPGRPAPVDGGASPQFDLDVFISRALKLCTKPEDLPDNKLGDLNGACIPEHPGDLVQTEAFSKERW

Compound `CN1C(=O)c2sccc2N(C)c2nc(Nc3ccc(S(N)(=O)=O)cc3)ncc21` has an Activity [1] of 100%, an Activity [2] of 79% and an Activity [3] of 81%. The Activity [4] was 80%, the Activity [5] was 96% and the Activity [6] was 100%. For the same compound, the Activity [7] was 85%, the half-life [8] was 1.24 h and the Activity [9] was 100%. For the same compound, the Activity [10] was 15%, the Activity [11] was 97% and the Activity [12] was 100%. For the same compound, the Kd [13] was 17 nM, the Activity [14] was 93% and the Activity [15] was 62%. For the same compound, the Activity [16] was 79%, the Tm [17] was 62 °C and the Activity [18] was 100%. For the same compound, the Activity [19] was 94%, the Activity [20] was 100% and the Activity [21] was 100%. It also gave an Activity [22] of 15% and an Activity [23] of 94%.
